# Laboratory results from ChEMBL document CHEMBL1135544, “Design, synthesis, and biological activity of hybrid compounds between uramustine and DNA minor groove binder distamycin A” (J Med Chem, 2002).
# System: K562
# Experiment: In vitro antitumor activity against human chronic myeloid leukemia K562 cell line
# Format: functional, cell-based
# Procedure, shortened: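 K562 cells grown in RPMI 1640 with 10% fetal calf serum and 2 mM glutamine at 37 °C, 5% CO2. Exposed to drug for 1 h at 37 °C in the dark, then centrifuged and washed. Seeded at 10⁴ cells/well, 8 wells per sample, and cultured 4 days. MTT read at 550 nm. IC50 is the dose giving 50% of control OD, mean of at least three experiments.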
row,SMILES,IC50
1,Cn1cc(NC(=O)c2cc(NC(=O)c3cc(NC(=O)CCn4cc(N(CCCl)CCCl)c(=O)[nH]c4=O)cn3C)cn2C)cc1C(=O)NCCC(=N)N,2.54 µM
2,O=C(O)CCCn1cc(N(CCCl)CCCl)c(=O)[nH]c1=O,> 100 µM
3,O=C(O)CCCCn1cc(N(CCCl)CCCl)c(=O)[nH]c1=O,> 100 µM
4,Cn1cc(NC(=O)c2cc(NC(=O)c3cc(NC(=O)CCCCCCn4cc(N(CCCl)CCCl)c(=O)[nH]c4=O)cn3C)cn2C)cc1C(=O)NCCC(=N)N,0.07 µM
5,Cn1cc(NC(=O)c2cc(NC(=O)c3cc(NC(=O)CCCn4cc(N(CCCl)CCCl)c(=O)[nH]c4=O)cn3C)cn2C)cc1C(=O)NCCC(=N)N,7.26 µM
6,Oc1ncc(N(CCCl)CCCl)c(O)n1 [URACIL MUSTARD],5.1 µM
7,O=C(O)CCCCCCn1cc(N(CCCl)CCCl)c(=O)[nH]c1=O,> 100 µM
8,O=C(O)CCCCCn1cc(N(CCCl)CCCl)c(=O)[nH]c1=O,> 100 µM
9,Cn1cc(NC(=O)c2cc(NC(=O)c3cc(NC(=O)CCCCn4cc(N(CCCl)CCCl)c(=O)[nH]c4=O)cn3C)cn2C)cc1C(=O)NCCC(=N)N,0.11 µM
10,Cn1cc(NC(=O)c2cc(NC(=O)c3cc(NC(=O)CCCCCn4cc(N(CCCl)CCCl)c(=O)[nH]c4=O)cn3C)cn2C)cc1C(=O)NCCC(=N)N,0.14 µM
11,Cn1cc(NC(=O)c2cc(NC(=O)c3cc(NC=O)cn3C)cn2C)cc1C(=O)NCCC(=N)N,> 100 µM
12,Cn1cc(NC(=O)c2cc(NC(=O)c3cc(NC(=O)Cn4cc(N(CCCl)CCCl)c(=O)[nH]c4=O)cn3C)cn2C)cc1C(=O)NCCC(=N)N,4.06 µM
